Sampled rows, rich in hits. Any-hit rate of the full collection: about 4.6%.
HDAC3 inhib – inhibitors of human histone deacetylase 3. O15379. AID 2718. inhibition, % at 8.3 µM. recombinant HDAC3, fluorogenic peptide/trypsin coupled, fluorescence. actives 0.15% (n = 320,000); in the data active = inhibition above about 26%, passing the limit was not always enough
M18AAP inhibitor – PfM18AAP enzyme inhibition. recombinant PfM18AAP, H-Glu-NHMec fluorogenic cleavage. inhibition, % at 7.35 µM. actives 1.2% (n = 290,000). AID 1822;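 active = inhibition above the campaign mean inhibition over all tested compounds plus 3 SD, cut at about 28% in these data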;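 also: 0% = plate median of test compound wells and 100% = 2 mM ZnCl2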
ALR inh – inhibitors of human sulfhydryl oxidase ALR; P55789; purified ALR, DTT oxidation, H2O2 HRP-luminol luminescence; inhibition, % (no concentration beside the values); actives 3.8% (n = 290,000);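 active = mean replicate inhibition above about 79%, with every replicate also reaching it, limit read from the data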
UCH37 inh – blocks the human deubiquitinase UCH37. actives 0.33% (n = 330,000). purified proteasome/UCH37, Ub-AMC cleavage fluorescence. inhibition, % (concentration not given with the values). Q9Y5K5;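 active = mean inhibition over replicate wells above about 20%, limit read from the data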;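 also: 0% = compound-free wells with enzyme and 100% = wells lacking proteasome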
Target sequence (Q9Y5K5 whole entry, looked up): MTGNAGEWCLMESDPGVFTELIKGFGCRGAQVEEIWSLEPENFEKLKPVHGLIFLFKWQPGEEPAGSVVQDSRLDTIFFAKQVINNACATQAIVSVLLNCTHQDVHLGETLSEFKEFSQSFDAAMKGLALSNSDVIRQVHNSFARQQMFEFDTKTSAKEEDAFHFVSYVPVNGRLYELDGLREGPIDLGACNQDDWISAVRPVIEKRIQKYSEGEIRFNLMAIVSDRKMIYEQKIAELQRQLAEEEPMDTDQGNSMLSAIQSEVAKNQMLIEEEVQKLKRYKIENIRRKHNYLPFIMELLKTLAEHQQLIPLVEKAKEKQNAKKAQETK
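Schedule: 30 min plus 25 min, room temperature / Material: human UCH37 within purified proteasomes / Technique: AMC fluorescence intensity at 355/460 nm / Buffer or medium: pH 7.4 Tris-HCl (50 mM) with ovalbumin, ATP-MgCl2, DTT / Controls: wells without proteasome as full block, compound-free enzyme plus substrate as uninhibited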
FAS TE block – FAS thioesterase (human) inhibition | recombinant FAS-TE, OMFH fluorogenic substrate, fluorescence endpoint | actives 0.67% (n = 360,000) | inhibition, % at 15 µM | P49327;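 active = compounds whose normalised, plate-corrected inhibition of enzyme fluorescence in the single-dose primary screen is 50% or more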;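 also: 0% = DMSO with enzyme and 100% = substrate without enzyme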
Rtt109 HAT inh – blocks Candida albicans Rtt109/Vps75 acetyltransferase activity; Q5AAJ8; actives 0.16% (n = 330,000); AID 540336; inhibition, % at 34.9 µM; purified Rtt109/Vps75, ThioGlo CoA-SH fluorescence, 4 h;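 active = inhibition of at least 50% in every replicate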
The depositor's hits bear a star.

For COc1cc(C=NNC(=O)c2cccc(NC(=O)c3ccccc3Cl)c2)ccc1O the results were UCH37 inh 0.
Screening O=C(CSC1CC(=O)N(c2ccc(C(=O)O)cc2)C1=O)Nc1ccc2ccccc2c1 (centres undefined) returned HDAC3 inhib 2, M18AAP inhibitor -36, ALR inh 100*, UCH37 inh 4, FAS TE block -33 and Rtt109 HAT inh 26.
CCOC(=O)C1=C(O)/C(=C/c2cccc(OC)c2O)N=C1C was read as HDAC3 inhib 9, M18AAP inhibitor 10, ALR inh 78*, UCH37 inh 13, FAS TE block -5 and Rtt109 HAT inh -1.
For CN(C)c1ccc(/C=C(\NC(=O)c2ccccc2)C(=O)N/N=C/c2ccc(C(=O)O)cc2)cc1 the results were HDAC3 inhib 10, M18AAP inhibitor 13, FAS TE block -6 and Rtt109 HAT inh 1.
Screening CN(C)c1ccc(/C=N/O)cc1 returned HDAC3 inhib 1, M18AAP inhibitor 0, ALR inh 99*, FAS TE block -7 and Rtt109 HAT inh -4.
For C=CCn1c(C)cc(C2=NNC(=NC(C)(C)C)SC2)c1C the results were HDAC3 inhib 9, M18AAP inhibitor 8, ALR inh 99*, FAS TE block -13 and Rtt109 HAT inh 19.
CCOc1ccc(S(=O)(=O)NCCC(=O)N2CCN(c3ncccn3)CC2)cc1 was read as HDAC3 inhib 14, UCH37 inh 1, FAS TE block -3 and Rtt109 HAT inh 0.
For COc1cc(/C=C2\CCCc3c2nc2ccccc2c3C(=O)O)cc(OC)c1O the results were HDAC3 inhib 5, M18AAP inhibitor -24, ALR inh 99*, UCH37 inh 15, FAS TE block -3 and Rtt109 HAT inh 11.
Screening C/C(C=NNC(=O)c1ccccn1)=C\c1ccco1 returned UCH37 inh 8.
Screening CC(C)(C)NC(=S)NN=Cc1cc(Br)c(O)c(Br)c1 returned UCH37 inh -34.
Cc1ccc2nc(NNC(=O)c3ccc(S(=O)(=O)N4CCc5ccccc5C4)cc3)sc2c1 was read as HDAC3 inhib 1, M18AAP inhibitor 27, ALR inh 2, UCH37 inh 6, FAS TE block 23 and Rtt109 HAT inh 6.
Screening CCc1nn(CC(=O)Nc2ccc(Br)c(C)c2)c(=N)s1 returned HDAC3 inhib 6, M18AAP inhibitor -4, ALR inh 99*, UCH37 inh 5, FAS TE block -133 and Rtt109 HAT inh 15.
For CCn1c(=O)c(-c2cc(=O)[nH][nH]2)c(O)c2ccccc21 the results were HDAC3 inhib 0, M18AAP inhibitor 31*, ALR inh 27, UCH37 inh 5, FAS TE block -6 and Rtt109 HAT inh 3.
Cc1ccc(C)c(NC(NC(=O)c2cccnc2)C(Cl)(Cl)Cl)c1 (centres undefined) was read as HDAC3 inhib -1, M18AAP inhibitor 2, ALR inh -9, UCH37 inh 2, FAS TE block 5 and Rtt109 HAT inh 15.
Screening Cc1ccc(-c2csc(NC(=O)CSc3nc4ccccc4c(=O)n3CCCN(C)C)n2)cc1 returned HDAC3 inhib 8, M18AAP inhibitor 0, ALR inh 99*, UCH37 inh 8, FAS TE block -33 and Rtt109 HAT inh inconclusive.
`CC(=NO)C(=O)NCc1ccncc1` gave UCH37 inh 4.
`N/C(=N\OC(=O)Cc1ccc([N+](=O)[O-])cc1)c1ccc([N+](=O)[O-])cc1` gave HDAC3 inhib -4, M18AAP inhibitor 1, ALR inh 97*, FAS TE block 4 and Rtt109 HAT inh 4.
`CC(/C=C/c1ccccc1F)=NNC(=O)c1ccccc1` gave UCH37 inh 7.
Cc1cccc(Oc2ccccc2N)c1 was read as HDAC3 inhib -3, M18AAP inhibitor -6, ALR inh 0, UCH37 inh 1, FAS TE block -4 and Rtt109 HAT inh 3.

Bioassay records as filed in PubChem.
